Measurements: PMC5815829 (Journal of the American Chemical Society, 2017)
“Also recorded” adds a separate entry of the source. Read-outs that look alike come from different tables or passages of the source.

Key:
[1] = tested on: s10• H6:GFP: loop:s11; assay: Displacement of bound s10 by excess s11; format: binding; conditions: excess s11 added to isolated complex; data not shown
[2] = tested on: truly truncated H6:GFP: loop:s11; assay: Spontaneous dark reassembly with s11; format: binding; conditions: 4 μM protein, 20 μM s11, dark
Method in brief: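 Truncated protein made from intact GFP carrying a sacrificial loop: loop cut by proteolysis, then strand 11 stripped off in 6M Guanidinium-HCl. Protein separated from s11 peptide by size exclusion, refolded by rapid dilution into non-denaturing buffer, then thermally relaxed. 4 µM protein mixed with 20 µM s11 peptide without irradiation. Reassembly followed over time; second-order k reported in M-1s-1.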

[3] = tested on: H6:GFP: loop:s11; conditions: His-tag retained, cited from earlier work
[4] = tested on: H6:GFP: loop:s11•s11; conditions: excess replacement peptide s11^222Q; cited from earlier work
[5] = tested on: s10• H6:s10:loop:GFP; conditions: dark; cited from earlier work
[6] = tested on: H6:s10:loop:GFP; conditions: cited from earlier work

| Sequence | displacement of bound s10 [1] | rate constant k of spontaneous reassembly with s11 in the dark [2] | binding of s11 in the dark ([3]; listed as native peptide) | binding of s11 in the dark [3] | spontaneous off-rate of strand 11 [4] | spontaneous off-rate of strand 10 [5] | reassembly with s10 in the dark [6] |
| --- | --- | --- | --- | --- | --- | --- | --- |
| HMVLLEFVTAA [s11] | able to displace the bound s10, and light accelerates this process | 1.2 × 10^0 M^−1 s^−1 | unable to displace the H6 slotted into this groove until it is vacated following light activation | unable to bind s11 in the dark; also recorded: does not rebind added synthetic strand 11 (s11) spontaneously in the dark | effectively zero |  |  |
| NHYLSTQSVLS [s10] |  |  |  |  |  | very slow | readily reassembles |
